Measurements taken from ChEMBL document CHEMBL2163220 (J Med Chem, 2012).
Activity calls are given as the source filed them. No cut-off for these calls is given here.

How the values were obtained:
[1] = target: T1, Glucocorticoid receptor (Homo sapiens) (UniProt P04150); assay: Agonist activity at glucocorticoid receptor expressed in human PC3 cells assessed as stimulation of receptor transactivation at 1 uM by luciferase reporter gene assay; format: functional, cell-based; conditions: PC-3
T1 sequence (whole entry): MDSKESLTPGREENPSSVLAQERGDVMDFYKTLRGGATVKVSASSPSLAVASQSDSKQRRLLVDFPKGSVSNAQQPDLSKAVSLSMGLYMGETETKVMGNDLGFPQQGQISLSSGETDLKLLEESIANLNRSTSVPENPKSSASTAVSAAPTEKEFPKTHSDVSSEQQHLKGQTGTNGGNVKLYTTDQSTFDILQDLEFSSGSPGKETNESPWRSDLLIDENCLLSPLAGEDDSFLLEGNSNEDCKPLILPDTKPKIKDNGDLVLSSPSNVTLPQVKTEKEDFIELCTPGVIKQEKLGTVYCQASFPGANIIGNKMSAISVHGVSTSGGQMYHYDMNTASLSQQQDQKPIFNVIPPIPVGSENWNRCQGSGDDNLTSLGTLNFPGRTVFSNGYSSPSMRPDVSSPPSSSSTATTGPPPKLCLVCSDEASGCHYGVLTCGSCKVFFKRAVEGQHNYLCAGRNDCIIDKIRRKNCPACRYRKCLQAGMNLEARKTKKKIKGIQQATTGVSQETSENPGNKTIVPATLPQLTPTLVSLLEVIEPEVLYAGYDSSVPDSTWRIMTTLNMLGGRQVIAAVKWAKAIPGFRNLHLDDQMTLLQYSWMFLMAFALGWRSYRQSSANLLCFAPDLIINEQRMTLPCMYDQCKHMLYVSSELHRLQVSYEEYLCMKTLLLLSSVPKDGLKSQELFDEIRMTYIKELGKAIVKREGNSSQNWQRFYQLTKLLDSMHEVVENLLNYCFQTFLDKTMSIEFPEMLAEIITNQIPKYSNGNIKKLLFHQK
Procedure, shortened: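 PC-3 cells express GR endogenously and were transfected only with the MMTV-luc reporter. Compound tested at 1 μM, alone or against transactivation induced by 10 nM dexamethasone. Read-out was luciferase reporter activity.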

[2] = tested on: PC-3; assay: Effect on in Maspin expression in human PC3 cells deficient in wild type androgen receptor at 2.5 uM by luciferase reporter gene assay; format: functional, cell-based
Procedure, shortened: (§1)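 PC-3 cells were transfected with maspin-luc, with or without cotransfected AR. Cells were exposed to DMSO vehicle or compound at 2.5 and 5 μM. Luciferase activity was measured in triplicate.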

[3] = target: T2, Androgen receptor (Homo sapiens) (UniProt P10275); assay: Agonist activity at androgen receptor expressed in human PC3 cells assessed as stimulation of receptor transactivation at 0.1 to 1 uM by luciferase reporter gene assay; format: functional, cell-based; conditions: PC-3
T2 sequence (whole entry): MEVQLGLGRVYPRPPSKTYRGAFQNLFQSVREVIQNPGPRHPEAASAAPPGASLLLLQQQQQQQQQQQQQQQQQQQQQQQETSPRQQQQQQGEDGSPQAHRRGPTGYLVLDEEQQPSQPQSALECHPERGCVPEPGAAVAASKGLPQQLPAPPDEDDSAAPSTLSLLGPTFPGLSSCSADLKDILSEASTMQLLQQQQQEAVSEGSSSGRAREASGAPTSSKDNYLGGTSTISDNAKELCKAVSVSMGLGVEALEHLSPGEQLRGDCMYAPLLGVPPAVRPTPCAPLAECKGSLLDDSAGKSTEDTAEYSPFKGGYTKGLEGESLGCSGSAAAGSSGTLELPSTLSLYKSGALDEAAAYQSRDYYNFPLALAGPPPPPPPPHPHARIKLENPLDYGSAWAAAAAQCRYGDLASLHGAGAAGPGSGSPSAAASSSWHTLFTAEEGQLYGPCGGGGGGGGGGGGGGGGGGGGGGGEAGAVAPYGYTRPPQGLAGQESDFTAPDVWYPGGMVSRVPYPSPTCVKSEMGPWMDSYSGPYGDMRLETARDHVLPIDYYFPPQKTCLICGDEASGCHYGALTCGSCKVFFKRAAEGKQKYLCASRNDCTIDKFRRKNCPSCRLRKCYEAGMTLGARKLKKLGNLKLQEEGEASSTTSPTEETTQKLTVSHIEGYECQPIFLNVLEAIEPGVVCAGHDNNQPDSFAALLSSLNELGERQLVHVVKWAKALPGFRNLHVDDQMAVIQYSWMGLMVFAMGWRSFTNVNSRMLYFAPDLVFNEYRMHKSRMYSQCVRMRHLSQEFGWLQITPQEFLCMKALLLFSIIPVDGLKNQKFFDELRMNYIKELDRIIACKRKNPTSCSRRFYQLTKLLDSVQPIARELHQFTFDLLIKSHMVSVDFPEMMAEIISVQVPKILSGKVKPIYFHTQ
Procedure, shortened: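 Full-length wild-type or mutant AR plasmid transiently transfected into PC-3 cells with MMTV-luc and Renilla luciferase reporters. Cells treated with DMSO vehicle or compound at 0.1 and 1 μM, alone or with 0.1 nM DHT. Luciferase read as relative luciferase units. Run in triplicate.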

[4] = tested on: LNCaP (Homo sapiens); assay: Effect on androgen receptor gene expression in human LNCaP cells at 1 or 2.5 uM incubated for 24 hrs by RT-PCR
[5] = target: T2, Androgen receptor (Homo sapiens); assay: Antagonist activity at androgen receptor in human PC3 cells assessed as increase in Maspin promoter activity at 5 uM by luciferase reporter gene assay; format: functional, cell-based; conditions: PC-3; procedure, shortened: as §1
[6] = target: T2, Androgen receptor (Homo sapiens); assay: Antagonist activity at androgen receptor in human LNCaP cells assessed as increase in Maspin expression incubated for 24 hrs in presence of DHT by RT-PCR

Cc1coc2c1C(=O)C(=O)c1c-2ccc2c1CCCC2(C)C [TANSHINONE IIA]
Activity [1]: inactive
Activity [2]: inactive
Activity [3]: inactive
Activity [4]: inactive
Activity [5]: Active
Activity [6]: Dose-dependent effect
